Reference: ChEMBL document CHEMBL4041519, “Design, synthesis and SAR analysis of potent BACE1 inhibitors: Possible lead drug candidates for Alzheimer's disease” (Eur J Med Chem, 2017)

Legend:
Beta-secretase 1 [1] = biological target: T1, Beta-secretase 1 (Homo sapiens, UniProt P56817); experiment: Inhibition of BACE1 in human H4 cells expressing human APP K595N/M596L double mutant assessed as decrease in amyloid beta 42 and amyloid beta 40 level after overnight incubation by ELISA method; format: cell-based; settings: for inhibition: concentration not given here
Method in brief: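 H4 neuroglioma cells seeded 2x10^5 per well, grown 24 h (5% CO2, humidified), then exposed overnight to increasing compound concentrations; 1% DMSO negative control, R-flurbiprofen positive control. Supernatant Aβ42 and Aβ40 captured with biotinylated 4G8 plus C-terminal-specific rabbit antibodies, streptavidin magnetic beads, electrochemiluminescence readout. EC50 = concentration halving Aβ production; mean of ≥3 experiments ± SD.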

Beta-secretase 1 [2] = biological target: T1, Beta-secretase 1; experiment: Inhibition of recombinant human BACE1 (1 to 460 residues) expressed in baculovirus infected insect cells using rhodamine-EVNLDAEFK peptide as substrate measured after 60 mins by FRET assay
Method in brief: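 Enzyme 1 U/mL in 50 mM sodium acetate pH 4.5 with 750 nM substrate (Swedish-mutant peptide, KM 20 µM); screening at 30, 10, 3, 1 and 0.3 µM, 3.3% DMSO final. Incubated in the dark at 25 °C, stopped with 2.5 M sodium acetate; fluorescence ex 545/em 585 nm. IC50 from nonlinear fit of RFU/h versus log concentration; mean of 3 experiments.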

T1 sequence (P56817 whole entry): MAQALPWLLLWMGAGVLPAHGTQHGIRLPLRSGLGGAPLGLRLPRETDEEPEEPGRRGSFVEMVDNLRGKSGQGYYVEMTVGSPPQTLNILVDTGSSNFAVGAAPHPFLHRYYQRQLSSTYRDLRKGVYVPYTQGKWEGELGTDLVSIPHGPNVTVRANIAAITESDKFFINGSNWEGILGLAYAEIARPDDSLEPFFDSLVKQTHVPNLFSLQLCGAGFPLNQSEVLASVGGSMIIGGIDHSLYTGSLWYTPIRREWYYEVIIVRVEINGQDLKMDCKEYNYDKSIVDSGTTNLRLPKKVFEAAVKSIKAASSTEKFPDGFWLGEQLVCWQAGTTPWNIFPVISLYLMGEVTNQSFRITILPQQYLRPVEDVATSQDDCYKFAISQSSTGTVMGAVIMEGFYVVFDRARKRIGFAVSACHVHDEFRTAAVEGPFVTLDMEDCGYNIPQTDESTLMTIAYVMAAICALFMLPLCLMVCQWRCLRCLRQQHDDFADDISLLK

Row | Structure (SMILES) | EC50 (Beta-secretase 1 [1]) [µM] | inhibition (Beta-secretase 1 [1]) [%] | IC50 (Beta-secretase 1 [2]) [µM]
1 | Fc1ccc(-c2cnc(-c3cccc(-c4cnc(-c5c[nH]c6cc(F)ccc56)[nH]4)c3)[nH]2)cc1 | 0.81 | 86 | 0.075
2 | Fc1ccc2nc(-c3cccc(-c4cnc(-c5c[nH]c6cc(F)ccc56)[nH]4)c3)[nH]c2c1 | 0.35 | 90 | 0.085
3 | O=C(Nc1ccc(F)cc1)c1cccc(-c2cnc(-c3c[nH]c4ccccc34)[nH]2)c1 | 1.33 | 69 | 0.098
4 | O=C(Nc1cccnc1)c1cccc(-c2cnc(-c3c[nH]c4ccccc34)[nH]2)c1 | 0.88 | 42 | 0.31
5 | O=C(Nc1cccc(-c2cnc(-c3c[nH]c4cc(F)ccc34)[nH]2)c1)c1cccnc1 | 0.41 | 82 | 0.13
6 | O=C(Nc1cccc(-c2cnc(-c3c[nH]c4ccccc34)[nH]2)c1)c1cccnc1 | 0.48 | 75 | 0.22
7 | O=C(Nc1ccccc1)c1cccc(-c2cnc(-c3c[nH]c4ccccc34)[nH]2)c1 | 1.21 | 64 | 0.11
8 | Fc1ccc2nc(-c3cccc(-c4cnc(-c5c[nH]c6cc(OC(F)(F)F)ccc56)[nH]4)c3)[nH]c2c1 | 0.29 | 87 | 0.12
9 | Fc1ccc(-c2cnc(-c3cccc(-c4cnc(-c5c[nH]c6cc(OC(F)(F)F)ccc56)[nH]4)c3)[nH]2)cc1 | 0.67 | 77 | 0.18
10 | O=C(Nc1ccncc1)c1cccc(-c2cnc(-c3c[nH]c4ccccc34)[nH]2)c1 | 0.59 | 70 | 0.66
